# From PubChem BioAssay AID493236 (Broad Institute, 2011)
# Inconclusive results are not listed. Unmarked numbers belong to inactive results. Active and inactive are the calls of the source.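 The calls were made as follows: active = luminescence cut by more than half of the full-inhibition control window in a dose series; inconclusive = no clear call, values can overlap the other calls; inactive = signal rising instead of falling, or the rest.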
# Tested on: proteasome chymotrypsin-like activity (human)
# Experiment: inhibition of cellular proteasome chymotrypsin-like cleavage – cell-based, U2OS, luminescence, dry powder, set 4, counter-screen for HIF pathway activator project, dose response (AID 493236)
# Details: U2OS cells, Proteasome-Glo chymotrypsin luminescence; series mostly up to 38 µM; activity change, negative = inhibition: at the top concentration
# Method in brief: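 Times: 24 h plating, 4 h compound, 2 h reagent / System: U2OS cells / Quantity: 2,500 U2OS cells per well / Technique: Proteasome-Glo luminescence / Repeats: each compound tested in duplicate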
Compound,"activity change, negative = inhibition [%]",outcome
O=C(NCCCn1ccnc1)c1cc(-c2ccccc2)on1,-8.48,
Cc1ccc(CNc2nc(-c3ccccn3)nnc2-c2ccccc2)cc1C,-3.29,
O=C(c1cc(-c2ccccc2)on1)N1CCC(N2CCOCC2)CC1,3.6,
CN1CCN(C(=O)c2cc(-c3ccccc3)on2)CC1,-0.104,
c1ccc(-c2nnc(-c3ccccn3)nc2NCC2CCCCC2)cc1,-0.951,
c1ccc(CCNc2nc(-c3ccccn3)nnc2-c2ccccc2)cc1,-3.33,
O=C(Nc1ccc2ccccc2n1)c1cc(-c2ccccc2)on1,-3.31,
c1ccc(-c2nnc(-c3ccccn3)nc2NCCN2CCOCC2)cc1,-6.63,
Cc1cccc(CNC(=O)c2cc(-c3ccccc3)on2)c1,4.7,
c1ccc(-c2nnc(-c3ccccn3)nc2Nc2cnc3ccccc3n2)cc1,-6.01,
c1ccc(-c2ccc(CNc3nc(-c4ccccn4)nnc3-c3ccccc3)cc2)cc1,-2.18,
COc1ccc(CNc2nc(-c3ccccn3)nnc2-c2ccccc2)cc1,-0.602,
C[C@@H](Nc1nc(-c2ccccn2)nnc1-c1ccccc1)c1ccccc1,-7.7,
Cc1cccc(Nc2nc(-c3ccccn3)nnc2-c2ccccc2)n1,6.59,
COc1cccc(CNc2nc(-c3ccccn3)nnc2-c2ccccc2)c1,2.66,
CC1CN(Cc2ccc(O)c3ncccc23)CC(C)O1 (stereo not given),-10,
O=C(NCCCCO)c1cc(-c2ccccc2)on1,-7.19,
OCC1CCN(c2nc(-c3ccccn3)nnc2-c2ccccc2)CC1,-0.354,
c1ccc(-c2nnc(-c3ccccn3)nc2N2CCC(C3CCCCC3)C2)cc1 (stereo not given),-2.79,
Cc1ccccc1CNc1nc(-c2ccccn2)nnc1-c1ccccc1,2.35,

Compound,"activity change, negative = inhibition [%]",outcome
COc1ccccc1N1CCN(Cc2ccc(O)c3ncccc23)CC1,-1.65,
OCCCNc1nc(-c2ccccn2)nnc1-c1ccccc1,-1.6,
Oc1ccc(CN2CCc3ccccc3C2)c2cccnc12,,inactive
O=C(NCCCN1CCOCC1)c1cc(-c2ccccc2)on1,-1.67,
c1ccc(-c2nnc(-c3ccccn3)nc2NCC2CCOCC2)cc1,-4.29,
Clc1cccc(CNc2nc(-c3ccccn3)nnc2-c2ccccc2)c1,-1.26,
Cc1cccc(CNc2nc(-c3ccccn3)nnc2-c2ccccc2)c1,-2.56,
O=C(NCCN1CCOCC1)c1cc(-c2ccccc2)on1,-6.96,
Cc1ccc(CNC(=O)c2cc(-c3ccccc3)on2)cc1,2.56,
O=C(NCCCO)c1cc(-c2ccccc2)on1,0.054,
CCCCNC(=O)c1cc(-c2ccccc2)on1,0.305,
Oc1ccc(CN2CCC(Cc3ccccc3)CC2)c2cccnc12,-2.75,
O=C(Nc1ncc(-c2ccccc2)o1)c1cc(-c2ccccc2)on1,1.92,
Cc1ccc(Nc2nc(-c3ccccn3)nnc2-c2ccccc2)cn1,-0.351,
C[C@H](Nc1nc(-c2ccccn2)nnc1-c1ccccc1)C1CCCCC1,2.06,
CC(C)(C)CCNc1nc(-c2ccccn2)nnc1-c1ccccc1,-2.25,
c1ccc(-c2nnc(-c3ccccn3)nc2NCCc2ccccn2)cc1,-5.96,
c1ccc(-c2nnc(-c3ccccn3)nc2N2CCC(c3ccccc3)C2)cc1 (stereo not given),1.51,
c1ccc(-c2nnc(-c3ccccn3)nc2NCC2CC2)cc1,-1.38,
c1ccc(-c2cccc(CNc3nc(-c4ccccn4)nnc3-c3ccccc3)c2)cc1,10.3,
